Source: PubChem (several laboratories)
mHtt clearance – compounds clearing mutant huntingtin protein; AID 853; HeLa Exon1htt(103Q)mCFP, aggregate imaging; zero = plate's median compound well; hit rate 0.42% among 47,000; inhibition, % at 1.5 µM;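 active means inhibition of aggregate fluorescence above about 70%, also judged a hit by eye on the cell image, limit read from the data, passing the limit was not always enough; inconclusive means no rule stated for this call; inactive means not judged a hit on image review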;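 further: cells exposed to compound for three days before fixation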
M1 agonist – activates the M1 muscarinic receptor | CHO-M1 cells, Fluo-4 calcium fluorescence, agonist mode; active compounds read high | B-score at 10 µM | hit rate 3% among 64,000 | AID 626;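 active means fluorescence rise, raw or as B-score row- and column-corrected plate score, outside the 99.7% band of its plate's samples, either direction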
M1 antagonist – M1 muscarinic receptor (rat) antagonism | CHO-M1 cells, Fluo-4 calcium, ACh EC80 antagonist mode; active compounds read low | AID 628 | hit rate 3.4% among 64,000 | P08482 | B-score at 10 µM;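 active means calcium fluorescence response, raw or row-and-column corrected B-score, differing from the plate sample mean either way at a set confidence level, mostly lower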
AP ELISA ortho – alternative pathway complement inhibition, orthogonal assay | AID 1235 | inhibition, % at 5 µM | Human serum alternative complement pathway, LPS-coated ELISA, C3 deposition; tested in compound mixtures | hit rate 0.08% among 62,000;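 active means inhibition above 30% in each of the two pooled mixtures holding the compound, so the lower value exceeds 30%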;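 further: 0% = serum in Mg-EGTA without compound and 100% = EDTA serum blank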
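Assay system: Human serum alternative complement pathway, C3 deposition on LPS-coated wells | Incubation: 1 h serum-compound exposure at 37 °C | Doses: 5 µM per compound in ten-compound mixtures | Read-out: Percent inhibition | Technique: ELISA with HRP anti-human C3 antibody, TMB substrate, absorbance 450 nm | Replication: Two pool placements per compound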
D1 allo mod – allosteric modulators of human D1 dopamine receptor; HEK293 D1, CRE-luciferase, dopamine EC30 potentiation; actives deviate in either direction; B-score at 10 µM; hit rate 5.9% among 58,000;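 active means luminescence count or its row- and column-corrected plate score outside the 99.7% band of the plate's sample wells, on either side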
Target sequence (P21728 whole entry, looked up): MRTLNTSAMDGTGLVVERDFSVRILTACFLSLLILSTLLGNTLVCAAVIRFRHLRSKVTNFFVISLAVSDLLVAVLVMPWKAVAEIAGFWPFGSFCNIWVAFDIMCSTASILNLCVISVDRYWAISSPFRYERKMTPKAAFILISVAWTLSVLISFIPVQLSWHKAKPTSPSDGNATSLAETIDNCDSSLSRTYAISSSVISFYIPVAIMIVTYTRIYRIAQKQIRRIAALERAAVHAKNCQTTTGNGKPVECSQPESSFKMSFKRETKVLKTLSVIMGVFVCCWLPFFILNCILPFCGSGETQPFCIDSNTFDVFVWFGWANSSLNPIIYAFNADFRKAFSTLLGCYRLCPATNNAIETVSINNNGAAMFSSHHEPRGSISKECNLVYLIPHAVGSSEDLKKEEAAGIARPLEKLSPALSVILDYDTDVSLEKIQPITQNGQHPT
M1 agonist conf – confirmation of rat M1 muscarinic receptor agonists; AID 1488; CHO-M1 cells, Fluo-4 calcium fluorescence, agonist mode; actives lie on both sides; shares compounds with M1 agonist; fluorescence change (max-min) at 10 µM; hit rate 19% among 1,700;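 active means fluorescence change differs from the solvent-only DMSO control mean at a set confidence level in both duplicate runs; inconclusive means differs from solvent-only control mean in just one of two runs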;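 further: an EC20 dose of acetylcholine follows compound addition during the same imaging run; raw fluorescence intensity difference in instrument units with no normalization to controls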
M4 ag counter – counter-screen for M1 agonists: activity at rat M4 receptor; hit rate 9% among 1,700; CHO M4/Gqi5 cells, Fluo-4 calcium fluorescence, agonist mode; actives lie on both sides; shares compounds with M1 agonist; fluorescence change (max-min) at 10 µM;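 active means fluorescence change differing from the plate's solvent-only control wells at 99.7% confidence in both duplicates, whether higher or lower; inconclusive means differs from solvent controls in only one of two duplicates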
* hit, by the source's call; ? = inconclusive; . = no result given. A selection: hits, their analogues and other compounds. The true share with any hit is near 9%.

SMILES | mHtt clearance | M1 agonist | M1 antagonist | AP ELISA ortho | D1 allo mod | M1 agonist conf | M4 ag counter
COc1ccc(Cl)cc1NC(=O)CN1CCC(n2nnc3ccccc32)CC1 | . | . | . | 11 | . | . | .
O=C(O)CCNc1cc2ccccc2cc1C(=O)O | . | -0.52 | 0.41 | -9 | . | . | .
COc1ccc(Cn2c(=O)oc3ccc(C)cc32)cc1OC | -7 | 13* | 0.11 | -8 | 0.92 | 4.2 | -29
COc1ccc(C(C)=O)c(Oc2nc(CN3CCOCC3)nc3scc(-c4cccs4)c23)c1 | -50 | 45* | -1.3 | 15 | 0.72 | -14 | -47
COC(=O)c1ccc(=O)n(Cc2ccc3c(c2)OCO3)c1 | -41 | -0.31 | -0.11 | . | -0.12 | . | .
Cc1nn(Cc2ccc(Cl)c(Cl)c2)c(C)c1NC(=O)c1cc(-c2ccc3c(c2)OCO3)on1 | . | 4.1* | -1.9 | -1 | -0.8 | 31 | -11
CCOC(=O)c1cc(-c2ccc(/C=N\n3cnnc3)o2)ccc1Cl | -155 | 4.9* | -0.34 | -29 | 0.31 | -27* | -42
Cc1noc(/C=C/N(C)C)c1S(=O)(=O)N1CCCC(C(=O)NCc2ccccc2Cl)C1 (centres undefined) | -54 | 0.26 | -1.2 | 2 | -0.35 | . | .
CCOC(=O)COc1ccc2cc(C(=O)OCC)c(=O)oc2c1 | -1 | -0.32 | 0.12 | 26 | 0.33 | . | .
Cc1cc(SCC(=O)OCC(=O)N2CCN(C(=O)c3ccco3)CC2)c(C)cc1Br | 1 | 4.1* | 0.11 | 4 | 0.0039 | -5.5 | -11
COc1ccc(Cn2nnnc2C(C(C)C)N(Cc2ccco2)Cc2cccs2)cc1 (centres undefined) | -8 | 3.2* | -0.13 | -5 | 0.83 | -6.4 | ?
Cc1cc(NC(=O)CSc2nnc(-c3ccoc3C)o2)no1 | . | -3.7* | 0.39 | -5 | 1.3 | ? | -54
CC(C)(C)n1ncc2c(=O)n(Cc3ccc(Cl)cc3Cl)cnc21 | 0 | 0.0054 | -0.12 | 11 | 2 | . | .
CC(=O)Nc1ccc(OCC(O)CN2CCN(c3ccc(C)c(Cl)c3)CC2)cc1 (centres undefined) | . | 1.9* | -2.2 | 21 | -2.6* | -1.2 | -32
COc1ccc(S(=O)(=O)N2CCCC(C(=O)N3CCOCC3)C2)cc1C (centres undefined) | 37 | 0.1 | 0.34 | 2 | -0.31 | . | .
CN(C)/C=c1\sc2c(C#N)cc(C(=O)c3ccc(Br)cc3)n2c1=O | . | 75* | 0.23 | 16 | 1.2 | 278* | 714*
COc1ccc(C2C3=C(CC(C)(C)CC3=O)Nc3c2c(=O)[nH]c(=O)n3Cc2ccccc2)cc1 (centres undefined) | . | 2.7* | 0.24 | 1 | -1.7 | 7.1 | -35
O=c1oc2c(CN3CCOCC3)c(O)ccc2c2c1CCC2 | -29 | -0.095 | 0.05 | 12 | -0.42 | . | .
Cc1noc(C(=O)Nc2sc3c(c2C#N)CCC3)c1Cl | . | -3.6* | -0.68 | 8 | -0.59 | 2.9 | -20
N=c1oc2c3c4c(cc2cc1C(=O)Nc1ccccc1)CCCN4CCC3 | 63 | 221* | -15* | 18 | . | 3358* | 2806*
Clc1ccc(COc2ccccn2)c(Cl)c1 | -53 | -0.015 | 0.15 | . | . | . | .
Cc1ccc(-c2cn3nc(C)c(C)nc3n2)cc1 | . | 11* | 0.4 | 2 | -8.5* | 103* | 83
O=C(NCc1ccccn1)c1ccc(N2CCCC2=O)cc1 | . | -0.96 | 0.41 | -4 | 0.15 | . | .
O=C(Nc1cnc2ccccc2c1)c1ccncc1 | . | -0.23 | 0.32 | 4 | . | . | .
COc1ccc(-n2nc3c(c2NC(=O)c2cc4ccccc4oc2=O)CS(=O)(=O)C3)cc1 | . | -0.51 | 1.3 | 10 | 1.6 | . | .
SMILES | mHtt clearance | M1 agonist | M1 antagonist | AP ELISA ortho | D1 allo mod | M1 agonist conf | M4 ag counter
COc1ccc(-c2cc(C(F)(F)F)nc(N3CCCCCC3)n2)cc1 | 6 | 4.6* | 0.23 | 18 | . | -3.6 | ?
COc1ccc(CN(Cc2ccccn2)C(=O)CN2C(=O)C(C)Oc3ccccc32)cc1 (centres undefined) | 36 | 15* | -1.1 | 11 | 0.23 | -13 | -39
O=C1O/C(=C/C(=O)N2CCOCC2)c2ccccc21 | 49 | . | . | . | . | . | .
CN1CCN(c2ccccc2NC(=O)C(Cc2ccccc2)n2cccc2)CC1 (centres undefined) | -103 | -0.73 | -2.2 | 17 | -0.55 | . | .
Cc1ccc(S(=O)(=O)n2nc(-c3ccc(Cl)cc3)nc2NCc2ccco2)cc1 | -4 | 26* | -0.38 | 26 | 0.034 | -9.4 | -30
O=C(CSc1nccn1Cc1ccccc1)NCc1ccccc1 | 20 | . | . | . | . | . | .
COc1cc(C2C3CN(C)CC=C3C(C#N)=C(N)C2(C#N)C#N)ccc1OC(C)C (centres undefined) | . | 5.1* | -0.35 | 13 | -4.9* | 30 | 31
Cn1c(=O)c2cc(S(=O)(=O)NC(Cc3ccccc3)C(=O)NCc3ccco3)ccc2n(C)c1=O (centres undefined) | 26 | 0.98 | -0.3 | 9 | 0.041 | . | .
CCC1C2CN(C(C)=O)CC=C2C(C#N)=C(N)C1(C#N)C#N (centres undefined) | ? | -0.49 | -0.24 | -13 | -0.88 | . | .
N#CCOc1nc(N2CCOCC2)nc(N2CCOCC2)n1 | -18 | -0.87 | 0.81 | 1 | 1.6 | . | .
O=C(CSc1ncn[nH]1)NCCCc1ccccc1 | -19 | . | . | 4 | . | . | .
COC(=O)c1ccccc1NC(=O)C1CCCN(S(=O)(=O)c2ccc(F)cc2)C1 (centres undefined) | . | 5.5* | 2.1 | 12 | -0.012 | 5.8 | -3.6
Cc1ccc2c(C)nc(NC3=NCN(Cc4ccccc4)CN3)nc2c1 | . | -0.18 | -1.3 | 4 | -1.1 | . | .
COc1ccccc1NS(=O)(=O)c1cccc2cccnc12 | . | -0.55 | 0.036 | 9 | 0.57 | . | .
CCCCCn1c(=O)[nH]c2cc(C(=O)NCCN(CC)CC)ccc2c1=O | -12 | -2.1* | -0.5 | 9 | -1.9 | -36* | -92
Cc1cnc(-c2nnc(N(C)C(=O)C3CCCO3)s2)cn1 (centres undefined) | 30 | -1.7* | -0.23 | -3 | -0.33 | -23 | -25
CS(=O)(=O)c1ccc2nc(NC(=O)C3COc4ccccc4O3)sc2c1 (centres undefined) | -33 | -0.97 | 0.66 | 5 | -0.28 | . | .
CCNc1nc(NC(C)C)nc(N(C#N)C(C)C(=O)N(C)C)n1 (centres undefined) | . | -0.19 | 0.19 | 15 | . | . | .
CCC(CC)C(=O)Nc1ccccc1NC(C)=O | . | 0.087 | -0.23 | 12 | 0.43 | . | .
COc1ccc2cc3cc(C(=O)NCc4ccc5c(c4)OCO5)oc3nc2c1 | 5 | 2.1* | -0.51 | 14 | 0.79 | ? | -46
CCCn1c(=S)[nH]c2cc(C(=O)N3CCCC(C(=O)OCC)C3)ccc2c1=O (centres undefined) | 9 | 3.3* | -1.8 | 1 | -1.6 | -16 | ?
Cc1nnc(NC(=O)C2CCCN(S(=O)(=O)c3ccccc3C(F)(F)F)C2)s1 (centres undefined) | -78 | 16* | 0.17 | 14 | 1.2 | -30 | -44
O=C1CC(N2CCN(c3ccccn3)CC2)C(=O)N1CC(c1ccccc1)c1ccccc1 (centres undefined) | -72 | . | . | . | . | . | .
O=C(CNc1ccc(Oc2ccccc2)cc1)N1CCOCC1 | . | 2.8* | -0.72 | 6 | -1.7 | ? | ?
CCOCCCNC(=O)c1c(C)c(C(=O)OCC)n(C)c1C | . | 0.48 | 0.63 | -9 | 0.3 | . | .
CCc1ccc(-c2cn(-c3nc(C)cc(C)n3)c(=N)o2)cc1 | 38 | -0.57 | -0.98 | -3 | 1 | . | .
